Screening results as filed in PubChem.
G6PDH counter – counter-screen for G6PDH assay hits: L. mesenteroides G6PDH inhibition; Purified L. mesenteroides G6PDH, diaphorase/resazurin coupled fluorescence, 45 min; inhibition, % at 5 µM; hit rate 0.12% among 200,000; AID 1020; in the data active means inhibition above about 50%
HKDC1 inh – HKDC1 (human) hexokinase inhibition. recombinant HKDC1, G6PDH/diaphorase resazurin coupled fluorescence. inhibition, % at 20 µM. hit rate 0.16% among 340,000;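 active means inhibition above about 35% when tested at 20 µM, limit read from the data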
Target sequence (Q2TB90 whole entry, looked up): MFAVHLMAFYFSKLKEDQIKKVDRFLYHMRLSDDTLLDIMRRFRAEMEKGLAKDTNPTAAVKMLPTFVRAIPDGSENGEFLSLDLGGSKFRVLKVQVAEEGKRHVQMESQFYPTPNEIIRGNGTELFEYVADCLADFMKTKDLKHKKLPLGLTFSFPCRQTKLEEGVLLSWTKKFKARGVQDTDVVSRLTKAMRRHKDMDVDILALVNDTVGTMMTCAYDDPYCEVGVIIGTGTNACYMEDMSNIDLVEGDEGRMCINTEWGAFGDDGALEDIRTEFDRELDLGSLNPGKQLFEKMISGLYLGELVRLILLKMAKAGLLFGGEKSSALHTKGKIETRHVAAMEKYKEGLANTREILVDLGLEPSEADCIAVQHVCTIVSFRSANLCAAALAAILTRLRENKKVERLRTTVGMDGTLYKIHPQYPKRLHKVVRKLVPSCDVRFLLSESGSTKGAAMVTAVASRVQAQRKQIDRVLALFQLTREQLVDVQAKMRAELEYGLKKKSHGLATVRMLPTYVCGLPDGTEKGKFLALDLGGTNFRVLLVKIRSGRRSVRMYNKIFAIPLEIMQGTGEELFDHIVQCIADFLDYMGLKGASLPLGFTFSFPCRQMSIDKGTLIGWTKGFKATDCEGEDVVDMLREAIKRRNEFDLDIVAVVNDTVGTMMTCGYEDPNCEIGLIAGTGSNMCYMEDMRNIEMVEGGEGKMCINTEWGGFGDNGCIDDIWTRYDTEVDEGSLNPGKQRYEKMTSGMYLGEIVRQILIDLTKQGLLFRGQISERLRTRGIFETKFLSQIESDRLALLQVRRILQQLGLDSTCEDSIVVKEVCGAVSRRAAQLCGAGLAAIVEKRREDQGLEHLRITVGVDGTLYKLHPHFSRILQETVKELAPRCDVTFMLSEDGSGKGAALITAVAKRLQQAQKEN
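Test system: HK5 enzyme. Quantity: 5 µg/mL HK5 final. Reagent: glucose and ATP substrates. Schedule: 90 min reaction incubation at room temperature, dark. Technique: resazurin-to-resorufin fluorescence via G6PDH and diaphorase coupling, 525/613 nm. Control set: DMSO wells with and without enzyme mix.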
PfGluPho inh – PfG6PD (Plasmodium falciparum) enzyme inhibition | PfGluPho enzyme, NADPH resazurin-diaphorase fluorescence | inhibition, % at 20 µM | hit rate 0.78% among 350,000;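 active means inhibition reaching at least a set limit at 20 µM in the primary screen, cut at about 59% in these data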
Tb hexokinase – T. brucei hexokinase 1 inhibition | recombinant TbHK1, G6PDH-coupled NADH A340 | inhibition, % at 10 µM | hit rate 0.11% among 220,000 | AID 1430;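 active means inhibition of 50% or more in the single-dose primary screen; inactive means inhibition below 50%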
Diaph inh CS – inhibits diaphorase or chemically oxidizes, flagging diaphorase assay artifacts; diaphorase resazurin-to-resorufin fluorescence, NADH, 16 min; bacterial (C. kluyveri) enzyme, not human; inhibition, % at 20 µM; hit rate 0.69% among 190,000;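 active means primary screen inhibition at 20 µM above a set limit, cut at about 50% in these data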
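System: Bacterial diaphorase enzyme (C. kluyveri) | Incubation: 16-min room-temperature incubation before reading | Benchmarks: No-NADH positive control and DMSO neutral control | Measured by: Resorufin fluorescence 544/590 nm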
A number is an active result; – = inactive; · = no result given. Sampled rows, rich in hits. Any-hit rate of the full collection: about 1.3%.

SMILES	G6PDH counter	HKDC1 inh	PfGluPho inh	Tb hexokinase	Diaph inh CS
COc1ccc(CN2CCN(c3ccccn3)CC2)c(OC)c1C	·	–	–	–	·
CN1C(=O)CC(Nc2cccc3cccc(N)c23)C1=O (centres undefined)	–	–	64	–	67
COc1ccc(NC(=O)CC2C(=O)NCCN2C(=O)Nc2ccc(C(F)(F)F)cc2)cc1 (centres undefined)	·	–	–	·	·
O=C1/C(=C/c2ccco2)SC(=S)N1C1CCS(=O)(=O)C1 (centres undefined)	–	–	–	–	61.1
COC(=O)c1cc(O)c(O)c(O)c1	–	–	–	–	50.0
CCc1cc2c(=O)n(-c3ccccc3)c(=S)[nH]c2s1	–	–	–	–	81.0
COc1ccc(/C=C2\SC(c3ccc(C)cc3)=NC2=O)cc1OC	–	–	–	–	–
Cc1c(NC(=O)CSc2ccccc2F)c(=O)n(-c2ccccc2)n1C	–	–	–	–	50
Cc1ccc(NC(=S)Nc2ccc3nc(-c4ccccn4)c(-c4ccccn4)nc3c2)cc1C	60.0	–	96.7	–	74.7
CC(=O)c1cccc(NC(=O)C(C)OC(=O)c2cc(C)oc2C)c1 (centres undefined)	·	–	–	·	·
CCc1ccc2[nH]c(=O)c(C3C(C#N)=C(N)Oc4c3ccc3cccnc43)cc2c1 (centres undefined)	–	–	–	–	52
O=C1CCCC2=C1C(c1ccc(O)c(O)c1)Nc1ccc3ncccc3c12 (centres undefined)	–	–	–	–	71
CCCCn1c(N)c(C(=S)NC(=O)CC(C)(C)C)c(=O)n(C)c1=O	–	–	–	–	61.7
O=C(NCc1ccccc1)c1cc(S(=O)(=O)N2CCC3(CC2)OCCO3)ccc1F	–	–	–	–	–
O=C1c2ccccc2C(=O)N1c1ccc(S(=O)(=O)N2CCN(c3ccccc3)CC2)cc1	–	–	–	–	–
CCNc1ccc(Br)cc(C(=O)/C=C/c2ccc(Cl)cc2Cl)c1=O	–	–	–	–	54
O=C(NC1CCCCCCC1)c1c(O)c2ccccc2[nH]c1=O	–	–	–	–	–
CC(C)(C)n1nc2c(c1NC(=O)c1ccccc1)CS(=O)(=O)C2	–	–	–	–	–
CCOC(=O)c1ccc(N2C(=O)C=CC2=O)cc1	–	–	66	–	–
COc1ccc(C(=O)NC2CCN(C(=S)Nc3cc(C)cc(C)c3)CC2)cc1	–	–	–	–	–
O=C(COC(=O)CNC(=O)c1sc2ccccc2c1Cl)Nc1cc(Cl)cc(Cl)c1	–	–	–	–	–
CSc1nc(NCc2ccco2)c2sc3nc(C(C)C)c4c(c3c2n1)CC(C)(C)OC4	–	–	–	–	86
c1coc(-c2nc3ccccc3nc2-c2ccco2)c1	–	–	–	–	80
CC(=O)Nc1ccc(C(=O)OCC(=O)N(Cc2ccccc2)C(C)(C)C)cc1	–	–	–	–	54
COc1ccc(NC(=O)Nc2ccc(O)c3ccccc23)cc1	·	–	71.7	·	·
SMILES	G6PDH counter	HKDC1 inh	PfGluPho inh	Tb hexokinase	Diaph inh CS
C#Cc1ccc([C@H]2C=C(C(=O)N3CCN(Cc4ccc5c(c4)OCO5)CC3)O[C@@H](OCC)[C@@H]2CCCO)cc1	–	–	–	–	55
Cc1cc(N=Cc2c(O)ccc3cc(Br)ccc23)no1	–	–	–	–	64
CC(C)N1C(=O)CC(Nc2cccc3cccc(N)c23)C1=O (centres undefined)	–	–	–	–	52
CC(Sc1nc(N)cc(=O)[nH]1)C(=O)NCC(=O)Nc1ccc(F)c(F)c1F (centres undefined)	·	–	–	·	·
CC(=O)Nc1ccc(N(C(=O)Cn2nnc3ccccc32)C(C(=O)NC2CCCC2)c2ccc(O)c(O)c2)cc1 (centres undefined)	–	–	–	–	55.9
Cc1ccnc(SCCn2c(N3CCN(C)CC3)nc3c2c(=O)[nH]c(=O)n3C)n1	–	·	·	·	–
O=C1CS/C(=N\C(=O)N2c3ccccc3Sc3ccccc32)N1	–	–	–	–	70
Nc1nc(-c2ccc(Br)cc2)cs1	–	–	–	–	–
COc1cc2nc(=S)n3[nH]c(CCn4c(C)nc5ccccc54)nc3c2cc1OC	–	–	–	–	89
O=C(COc1ccc2ccc(=O)oc2c1)c1ccccc1	·	–	–	–	·
O=C(Nc1ccc(Br)cc1)c1cc([N+](=O)[O-])cc([N+](=O)[O-])c1	·	–	–	·	·
CCCc1cc(-c2nc(N)ncc2-c2csc(C)n2)c(O)cc1OC	–	–	–	–	–
COCCn1c(N/N=C(C)/C=C/c2ccccc2)nc2c1c(=O)[nH]c(=O)n2C	–	·	·	–	–
COc1ccccc1CCNC(=O)CSc1ccc(-c2cccs2)nn1	–	–	–	–	–
CCOC(=O)c1ccccc1NS(=O)(=O)c1ccc(OCC)cc1	–	–	–	–	–
